Nine compounds from PMC10184136 (RSC Advances, 2023) can be followed below.

“Also recorded” adds a separate entry of the source.

Data set [1] has as its target calf intestinal alkaline phosphatase (CIALP) (Bos taurus, UniProt P19111). The data set is described as follows: Alkaline phosphatase inhibition assay. It is filed as biochemical.
Data set [2] concerns red blood cell membrane (bovine erythrocytes). The data set is described as follows: Hemolytic activity. Conditions: bovine erythrocyte (RBC) suspension, pH 7.4. The class given is cell-based. In short, it runs like this:
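Bovine blood was collected in EDTA, diluted with 0.9% NaCl and centrifuged at 1000×g for 10 min. Erythrocytes were suspended in phosphate saline buffer, pH 7.4. 20 μl of a 10 mg ml−1 compound solution was added to 180 μl RBC suspension and incubated 30 min at room temperature. PBS was the negative control and Triton X-100 the positive control. % hemolysis was calculated by formula; mean ± SEM.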

Data set [3] concerns the target alkaline phosphatase (Bos taurus, UniProt P19111). The data set can be described thus: Kinetic analysis. Conditions: for K m / V max: substrate p-NPP. The class given is biochemical, calf. In short, it runs like this:
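Run under the same pre-incubation and conditions as the CIALP p-NPP assay. p-NPP was used at 10, 5, 2.5, 1.25, 0.625 and 0.3125 mM with inhibitor at 0, 0.106, 0.211 and 0.422 μM. Initial velocities came from the linear absorbance phase, read at 1-min intervals up to 10 min. Inhibition type was taken from Lineweaver–Burk plots (1/V vs 1/[S]). Ki came from a secondary plot of slope vs inhibitor concentration, with linear least-squares fits.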

calf intestinal alkaline phosphatase (CIALP), sequence (P19111 20-506 limits assumed): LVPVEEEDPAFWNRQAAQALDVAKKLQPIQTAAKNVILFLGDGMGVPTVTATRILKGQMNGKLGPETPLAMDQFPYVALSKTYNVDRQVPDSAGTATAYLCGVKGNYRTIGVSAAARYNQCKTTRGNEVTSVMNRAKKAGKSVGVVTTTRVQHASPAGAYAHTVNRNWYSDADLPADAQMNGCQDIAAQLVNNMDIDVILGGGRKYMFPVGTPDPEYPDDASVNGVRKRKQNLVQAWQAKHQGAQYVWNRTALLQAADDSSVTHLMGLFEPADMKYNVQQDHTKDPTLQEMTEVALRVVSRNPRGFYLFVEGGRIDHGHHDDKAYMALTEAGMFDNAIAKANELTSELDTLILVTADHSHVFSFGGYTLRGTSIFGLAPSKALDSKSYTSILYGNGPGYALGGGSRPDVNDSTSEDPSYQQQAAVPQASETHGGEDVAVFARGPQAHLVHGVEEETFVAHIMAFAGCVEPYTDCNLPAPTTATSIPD
alkaline phosphatase, sequence (P19111 20-506 limits assumed): as above

In data set [1], `Cc1cnc(NC(=O)CCSc2nnc(-c3ccccc3)o2)s1` [8e, N-(5-Methyl-1,3-thiazol-2-yl)-3-[(5-phenyl-1,3,4-oxadiazol-2-yl)sulfanyl]propanamide] had an IC50 of 6.32 ± 0.551 µM. The hemolysis at 30 min, 1 mg/mL in data set [2] worked out at 6.84 ± 0.03%.

In data set [1], `Cc1cnc(NC(=O)CCSc2nnc(-c3ccc(N)cc3)o2)s1` [8g, 3-{[5-(4-Aminophenyl)-1,3,4-oxadiazol-2-yl]sulfanyl}-N-(5-methyl-1,3-thiazol-2-yl)propanamide] came in with an IC50 of 0.211 ± 0.019 µM. The same compound displayed a Ki in data set [3] of 0.42 µM. The K m in data set [3] (8g 0.106 μM), in data set [3] (8g 0.211 μM) and in data set [3] (8g 0.422 μM) was 360 µM in each case. In addition, the V max was 0.003004 ΔA min^−1 in data set [3] (8g 0.106 μM), 0.002406 ΔA min^−1 in data set [3] (8g 0.211 μM) and 0.001826 ΔA min^−1 in data set [3] (8g 0.422 μM). The Inhibition type entry in data set [3] (Lineweaver–Burk plots) is given as “non-competitively; also recorded: Non-competitive”. The compound also showed a hemolysis at 30 min, 1 mg/mL in data set [2] of 8.82 ± 0.02%.

Take `Cc1cnc(NC(=O)CCSc2nnc(-c3ccc(O)cc3)o2)s1` [8f, 3-{[5-(4-Hydroxyphenyl)-1,3,4-oxadiazol-2-yl]sulfanyl}-N-(5-methyl-1,3-thiazol-2-yl)propanamide]: 2.16 ± 0.118 µM corresponded to half-maximal inhibition in data set [1] (IC50). The same compound showed a hemolysis at 30 min, 1 mg/mL in data set [2] of 7.47 ± 0.05%.

For `Nc1ccc(-c2nnc(SCCC(=O)Nc3nccs3)o2)cc1` [8c, 3-{[5-(4-Aminophenyl)-1,3,4-oxadiazol-2-yl]sulfanyl}-N-(1,3-thiazol-2-yl)propanamide], it took 8.73 ± 0.664 µM to reach half-maximal inhibition in data set [1] (IC50). In data set [2], this compound returned a hemolysis at 30 min, 1 mg/mL of 7.58 ± 0.01%.

Turning to `Cc1ccc(-c2nnc(SCCC(=O)Nc3nccs3)o2)cc1` [8d, 3-{[5-(4-Methylphenyl)-1,3,4-oxadiazol-2-yl]sulfanyl}-N-(1,3-thiazol-2-yl)propanamide], the IC50 in data set [1] came out at 1.88 ± 0.071 µM. Also, the hemolysis at 30 min, 1 mg/mL in data set [2] is 8.32 ± 0.03%.

The compound `O=C(CCSc1nnc(-c2ccc(O)cc2)o1)Nc1nccs1` [8b, 3-{[5-(4-Hydroxyphenyl)-1,3,4-oxadiazol-2-yl]sulfanyl}-N-(1,3-thiazol-2-yl)propanamide] yielded an IC50 in data set [1] of 5.99 ± 0.417 µM. In addition, the hemolysis at 30 min, 1 mg/mL in data set [2] was found to be 5.68 ± 0.04%.

As for `Cc1cnc(NC(=O)CCSc2nnc(-c3cccc([N+](=O)[O-])c3)o2)s1` [8h, N-(5-Methyl-1,3-thiazol-2-yl)-3-{[5-(3-nitrophenyl)-1,3,4-oxadiazol-2-yl]sulfanyl}propanamide], in data set [1], half-maximal inhibition (IC50) was put at 3.75 ± 0.981 µM. The compound further yielded a hemolysis at 30 min, 1 mg/mL in data set [2] of 8.63 ± 0.02%.

In turn, `CC(C)(C)CC(C)(C)c1ccc(OCCO)cc1` [Triton X, reference compound] displayed a hemolysis at 30 min, 1 mg/mL in data set [2] of 89 ± 0.01%.

`O=C(CCSc1nnc(-c2ccccc2)o1)Nc1nccs1` [8a, 3-[(5-Phenyl-1,3,4-oxadiazol-2-yl)sulfanyl]-N-(1,3-thiazol-2-yl)propanamide] yielded an IC50 in data set [1] of 3.98 ± 0.356 µM. In data set [2], this compound showed a hemolysis at 30 min, 1 mg/mL of 7.79 ± 0.02%.
